Test results from ChEMBL document CHEMBL3393008, “Identification of a novel orally bioavailable phosphodiesterase 10A (PDE10A) inhibitor with efficacy in animal models of schizophrenia” (J Med Chem, 2015).

Experiments:
Format in all cases: ADME, organism-based
[1] = Oral bioavailability in rat at 10 mg/kg administered as single dose; conditions: in vivo
[2] = Volume of distribution in rat; conditions: in vivo
[3] = Drug level in rat brain at 10 mg/kg, sc after 1 hr; set-up: dose 10 mg/kg, route subcutaneous; conditions: read-out: Drug uptake
In short: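 Rats dosed 10 mg/kg sc; total brain level measured 1 h after dosing.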

Structure (SMILES): COCCc1ccc(-c2c(C)nc3c(N4CCOCC4)nccn23)cn1
- bioavailability [1]: 45%
- Vd [2]: 1.9 L/kg
- concentration at 1 h [3]: 1210 ng/g
